According to the array DNA melting data of Ke et al. (doi:10.1101/2024.01.08.574731):

Key:
[1] = folding enthalpy; higher = less favourable; fluorescence melt of hairpins on a sequencing array, two-state fit; details: sodium 0.088 M
Summary of the method: (§1)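 Melting temperature and folding enthalpy were obtained by bootstrapped two-state fitting. Fits used Cy3 fluorescence of library hairpins with annealed Cy3 and quencher oligos on a sequenced MiSeq flow cell, imaged in 50 mM Na-HEPES pH 8.0, 25 mM NaCl in 2.5 °C steps up to 60 °C and normalised to pre-quench Cy3 and control constructs. Four replicates were combined by inverse-variance weighting, and fitted temperatures were raised by 9.35 °C to match UV melts.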

[2] = melting temperature; fluorescence melt of hairpins on a sequencing array, two-state fit, raised by 9.35 °C to match UV melts; details: sodium 0.088 M
Summary of the method: as §1

GCTAAACGAAAGTTAAGC (((.(((....))).))) gave a folding enthalpy [1] of -29.1 kcal/mol and a Tm [2] of 44.3 °C.

GCTAAATCGAAAGATAGC (((..(((....)))))) showed a folding enthalpy [1] of -18.4 kcal/mol and a Tm [2] of 33.9 °C.

With GCTAACCGAAAGGTAAGC (((.(((....))).))) the folding enthalpy [1] was -30.8 kcal/mol and the Tm [2] was 52.1 °C.

GCTAACGAAAGTTCAAGC ((((((....)))..))) showed a folding enthalpy [1] of -12.5 kcal/mol and a Tm [2] of 30.9 °C.

For GCTAACGAAAGTTCAGC ((((((....))).))), the folding enthalpy [1] was -21.8 kcal/mol and the Tm [2] was 39 °C.

In the case of GCTAACGAAAGTTGAGC ((((((....))).))), the folding enthalpy [1] was -26.1 kcal/mol and the Tm [2] was 41.5 °C.

With GCTAACGAAAGTTTCAGC ((((((....)))..))) the folding enthalpy [1] was -14.2 kcal/mol and the Tm [2] was 29.7 °C.

Work on GCTAACGGAAACGTTAAC (.(((((....))))).) yielded a folding enthalpy [1] of -16.1 kcal/mol and a Tm [2] of 34.8 °C.

In the case of GCTAACGGAAACGTTGGC ((.((((....)))).)), the folding enthalpy [1] was -36.1 kcal/mol and the Tm [2] was 52.6 °C.

GCTAAGAAATTAGC (((((....))))) gave a folding enthalpy [1] of -16.8 kcal/mol and a Tm [2] of 39.5 °C.

Sequence GCTAAGCGAAAGCATCGC ((.(.((....)).).)) has a folding enthalpy [1] of -11.1 kcal/mol and a Tm [2] of 30.7 °C.

In the case of GCTAAGCGAAAGCCGAGC (((..((....))..))), the folding enthalpy [1] was -19.1 kcal/mol and the Tm [2] was 42.2 °C.

GCTAAGCGAAAGCGTTGC ((.(.((....)).).)) gave a folding enthalpy [1] of -20 kcal/mol and a Tm [2] of 53.4 °C.

With GCTAAGCGAAAGCTTCGC ((.((((....)))).)) the folding enthalpy [1] was -20.9 kcal/mol and the Tm [2] was 53.8 °C.

Sequence GCTAATCGAAAGATAGC (((.(((....)))))) has a folding enthalpy [1] of -26.4 kcal/mol and a Tm [2] of 44.6 °C.

GCTAATCGAAAGATCAGC (((.(((....))).))) showed a folding enthalpy [1] of -29.4 kcal/mol and a Tm [2] of 41.2 °C.

Work on GCTAATGGAAACACTAGC ((((.((....)).)))) yielded a folding enthalpy [1] of -23.9 kcal/mol and a Tm [2] of 31.2 °C.

GCTAATGGAAACATTGGC ((.((((....)))).)) showed a folding enthalpy [1] of -41.2 kcal/mol and a Tm [2] of 45.6 °C.

In the case of GCTACCGAAAGGTAGAGC ((((((....)))..))), the folding enthalpy [1] was -19.1 kcal/mol and the Tm [2] was 53.7 °C.

GCTACCGAAAGGTCCAGC ((((((....)))..))) gave a folding enthalpy [1] of -11.4 kcal/mol and a Tm [2] of 29 °C.

With GCTACCGAAAGGTTAGC ((((((....))).))) the folding enthalpy [1] was -28 kcal/mol and the Tm [2] was 52.7 °C.

GCTACCGGAAACAGTAGC (((((.(....).))))) gave a folding enthalpy [1] of -34.3 kcal/mol and a Tm [2] of 40.6 °C.

Work on GCTACGACGAAAGTCAGC (((..(((....)))))) yielded a folding enthalpy [1] of -17 kcal/mol and a Tm [2] of 37 °C.

GCTACGCGAAAGCCAAGC (((..((....))..))) showed a folding enthalpy [1] of -13.3 kcal/mol and a Tm [2] of 34.9 °C.

Work on GCTACGCGAAAGCCTCGC ((.(.((....)).).)) yielded a folding enthalpy [1] of -7.35 kcal/mol and a Tm [2] of 18.1 °C.

In the case of GCTACGCGAAAGCTCAGC (((..((....))..))), the folding enthalpy [1] was -13.1 kcal/mol and the Tm [2] was 37 °C.

With GCTACGGCGAAAGCCAGC (((..(((....)))))) the folding enthalpy [1] was -13.3 kcal/mol and the Tm [2] was 42.9 °C.

Sequence GCTACTCCGAAAGGAAGC (((..(((....)))))) has a folding enthalpy [1] of -17.9 kcal/mol and a Tm [2] of 30.1 °C.

GCTACTCGAAAGAGAAGC (((.(((....))).))) showed a folding enthalpy [1] of -28.6 kcal/mol and a Tm [2] of 50.4 °C.

For GCTACTCGAAAGAGCAGC (((.(((....))).))), the folding enthalpy [1] was -37.7 kcal/mol and the Tm [2] was 49.6 °C.

Sequence GCTACTGAAAAGTAGC ((((((....)))))) has a folding enthalpy [1] of -35.1 kcal/mol and a Tm [2] of 56.7 °C.

With GCTACTGGAAACAGCAGC (((.(((....))).))) the folding enthalpy [1] was -28.7 kcal/mol and the Tm [2] was 44.7 °C.

Work on GCTAGAGGAAACTTTAGC ((((.((....)).)))) yielded a folding enthalpy [1] of -20.8 kcal/mol and a Tm [2] of 35 °C.

GCTAGCGAAAGCTAAAGC ((((((....)))..))) gave a folding enthalpy [1] of -19.1 kcal/mol and a Tm [2] of 46 °C.

GCTAGCGAAAGCTACAGC ((((((....)))..))) showed a folding enthalpy [1] of -15.5 kcal/mol and a Tm [2] of 39.6 °C.

For GCTAGCGAAAGCTTGAGC ((((((....)))..))), the folding enthalpy [1] was -13.5 kcal/mol and the Tm [2] was 41.2 °C.

Sequence GCTAGGCGAAAGCACAGC (((..((....))..))) has a folding enthalpy [1] of -19.4 kcal/mol and a Tm [2] of 46.3 °C.

Work on GCTAGGCGAAAGCAGAGC (((..((....))..))) yielded a folding enthalpy [1] of -23.5 kcal/mol and a Tm [2] of 53.3 °C.

For GCTAGGCGAAAGCATAGC ((((.((....)).)))), the folding enthalpy [1] was -32.7 kcal/mol and the Tm [2] was 64.6 °C.

With GCTAGGCGAAAGCATCGC ((.(.((....)).).)) the folding enthalpy [1] was -15.9 kcal/mol and the Tm [2] was 38 °C.

Sequence GCTAGGCGAAAGCATGGC ((.(.((....)).).)) has a folding enthalpy [1] of -20.7 kcal/mol and a Tm [2] of 50.1 °C.

GCTAGGCGAAAGCCCTGC ((..(((....)))..)) gave a folding enthalpy [1] of -12.3 kcal/mol and a Tm [2] of 39.8 °C.

Sequence GCTAGGCGAAAGCCTTGC ((.((((....)))).)) has a folding enthalpy [1] of -21.1 kcal/mol and a Tm [2] of 61.8 °C.

GCTAGGCGAAAGCGTGGC ((.(.((....)).).)) gave a folding enthalpy [1] of -19.5 kcal/mol and a Tm [2] of 49.8 °C.

GCTAGGCGAAAGCTTAGC ((((.((....)).)))) gave a folding enthalpy [1] of -31.1 kcal/mol and a Tm [2] of 61 °C.

With GCTAGGGAAACCTAGC ((((((....)))))) the folding enthalpy [1] was -36.9 kcal/mol and the Tm [2] was 58.4 °C.

Sequence GCTAGTCGAAAGACAGC (((.(((....)))))) has a folding enthalpy [1] of -24.8 kcal/mol and a Tm [2] of 52.1 °C.

Sequence GCTAGTGGAAACACCAGC (((.(((....))).))) has a folding enthalpy [1] of -23.6 kcal/mol and a Tm [2] of 39.2 °C.

For GCTATAACGAAAGTTAGC (((..(((....)))))), the folding enthalpy [1] was -19.8 kcal/mol and the Tm [2] was 37.5 °C.

Work on GCTATACGAAAGTACAGC (((.(((....))).))) yielded a folding enthalpy [1] of -30.2 kcal/mol and a Tm [2] of 41.8 °C.

For GCTATACGAAAGTAGAGC (((.(((....))).))), the folding enthalpy [1] was -38.3 kcal/mol and the Tm [2] was 53.4 °C.

In the case of GCTATAGAAATATAGC ((((((....)))))), the folding enthalpy [1] was -32.9 kcal/mol and the Tm [2] was 42.8 °C.

With GCTATAGGAAACTATAGC (((((((....))))))) the folding enthalpy [1] was -39.5 kcal/mol and the Tm [2] was 53.2 °C.

GCTATAGGAAACTGTAGC ((((.((....)).)))) showed a folding enthalpy [1] of -32.8 kcal/mol and a Tm [2] of 43.5 °C.

With GCTATATCGAAAGATAGC (((..(((....)))))) the folding enthalpy [1] was -25.2 kcal/mol and the Tm [2] was 36.2 °C.

With GCTATCGAAAGATAAGC ((((((....))).))) the folding enthalpy [1] was -26.7 kcal/mol and the Tm [2] was 45 °C.

In the case of GCTATCGAAAGATCCAGC ((((((....)))..))), the folding enthalpy [1] was -13.3 kcal/mol and the Tm [2] was 26.1 °C.

Work on GCTATCGAAAGATTGAGC ((((((....)))..))) yielded a folding enthalpy [1] of -20.5 kcal/mol and a Tm [2] of 32.9 °C.

GCTATCGCGAAAGCGAGC (((..(((....)))))) gave a folding enthalpy [1] of -10.3 kcal/mol and a Tm [2] of 39.2 °C.

Sequence GCTATCGGAAACGATAAC (.(((((....))))).) has a folding enthalpy [1] of -17.4 kcal/mol and a Tm [2] of 34.5 °C.

Sequence GCTATCGGAAACGATAGC (((((((....))))))) has a folding enthalpy [1] of -52.4 kcal/mol and a Tm [2] of 64.3 °C.

In the case of GCTATGCGAAAGCAAGGC ((..(((....)))..)), the folding enthalpy [1] was -18.4 kcal/mol and the Tm [2] was 42.5 °C.

For GCTATGCGAAAGCACCGC ((..(((....)))..)), the folding enthalpy [1] was -8.22 kcal/mol and the Tm [2] was 31.9 °C.

GCTATGCGAAAGCCAAGC (((..((....))..))) showed a folding enthalpy [1] of -16.7 kcal/mol and a Tm [2] of 36.5 °C.

Sequence GCTATGCGAAAGCCTCGC ((.(.((....)).).)) has a folding enthalpy [1] of -11.5 kcal/mol and a Tm [2] of 32.2 °C.

GCTATGCGAAAGCGTAGC ((((.((....)).)))) showed a folding enthalpy [1] of -34.5 kcal/mol and a Tm [2] of 65.7 °C.

GCTATGGGAAACCATGGC ((.((((....)))).)) showed a folding enthalpy [1] of -41 kcal/mol and a Tm [2] of 50.9 °C.

Work on GCTATGGGAAACTATAGC (((((.(....).))))) yielded a folding enthalpy [1] of -33.3 kcal/mol and a Tm [2] of 43.7 °C.
